ARNT-TACC3 inh: disruptors of human ARNT/TACC3 interaction. 390,000 compounds, 0.66% hits. AlphaScreen His-ARNT PAS-B/GST-TACC3 binding, luminescence; TACC3 fragment carries E629A point mutation. inhibition, % at 9.99 µM. AID 623870. Q9Y6A5;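 active means mean inhibition of replicates at least 50% and at least half of replicates each reaching 50%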;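 further: 0% = complete ARNT plus TACC3 wells and 100% = ARNT alone without TACC3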
GRK2 aptamer HTS: blocks RNA aptamer binding to human GRK2; P25098; 330,000 compounds, 0.59% hits; bead flow cytometry, FAM-aptamer displacement from GRK2; inhibition of aptamer binding, % at 10 µM;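 active means inhibition of aptamer binding above 40%, roughly 3 SD of noise, on plates passing a quality check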;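 further: median bead fluorescence of bound FAM aptamer so fluorescent compounds give negative values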
Tn6 DDE FP: DD(E)-Tn6 binding inhibition, primary FP screen; inhibition, % at 8.3 µM; Fibrin DD(E) TRITC-Tn6 fluorescence polarization displacement; 370,000 compounds, 0.21% hits;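 active means inhibition above a per-campaign cutoff: mean of compounds within control limits plus 3 SD, cut at about 15% in these data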;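 further: 0% = median of all compound wells on the plate and 100% = blocking peptide control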
Target sequence (P02675 whole entry, looked up): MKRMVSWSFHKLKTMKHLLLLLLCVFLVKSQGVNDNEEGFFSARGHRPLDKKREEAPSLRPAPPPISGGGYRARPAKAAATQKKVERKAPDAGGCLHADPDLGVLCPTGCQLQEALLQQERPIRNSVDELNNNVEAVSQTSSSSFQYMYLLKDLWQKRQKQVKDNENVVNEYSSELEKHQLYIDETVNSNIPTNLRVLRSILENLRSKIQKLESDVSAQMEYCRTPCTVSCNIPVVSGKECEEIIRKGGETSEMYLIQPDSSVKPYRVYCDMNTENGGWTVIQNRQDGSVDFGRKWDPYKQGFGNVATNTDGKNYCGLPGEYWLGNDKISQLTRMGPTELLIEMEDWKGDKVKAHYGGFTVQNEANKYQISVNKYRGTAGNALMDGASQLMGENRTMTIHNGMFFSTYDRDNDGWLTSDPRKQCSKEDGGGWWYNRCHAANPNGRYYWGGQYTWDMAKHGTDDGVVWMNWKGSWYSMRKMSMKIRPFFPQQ
CAL PDZ FP-1: inhibitors of human CAL PDZ peptide binding; Q9HD26; purified CAL PDZ, TMR-peptide fluorescence polarization, 1 h; inhibition, % at 24.9 µM; 300,000 compounds, 0.92% hits; AID 602252;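 active means mean inhibition of at least 30% with at least half of replicates also reaching 30%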;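 further: 0% = DMSO neutral control and 100% = excess unlabeled competitor peptide PRC23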
CAL PDZ FP-2: inhibitors of human CAL PDZ peptide binding; AID 504414; inhibition, % at 20 µM; 330,000 compounds, 0.02% hits; Q9HD26; purified CAL PDZ, TMR-peptide fluorescence polarization, 1 h;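 active means highest replicate inhibition of at least 40%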;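 further: plate controls were DMSO neutral control wells for no effect and unlabeled competitor peptide control wells for full effect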
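System: tagged CAL PDZ domain. Schedule: 1 h room-temperature incubation prior to read. Signal: fluorescence polarization (mP). Measure: percent inhibition from loss of millipolarization.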
Tn7 DDE FP: DD(E)-Tn7 binding inhibition, primary FP screen. P02675. 370,000 compounds, 0.13% hits. AID 720508. FP displacement of FITC-Tn7 peptide from fibrin DD(E); 0% = median of compound wells per plate. inhibition, % at 8.3 µM;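 active means inhibition above the mean of compounds falling within the control limits plus 3 SD of them, cut at about 14% in these data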;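 further: 0% = plate median of compound wells and 100% = 10 µM Aha-Tn7 peptide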
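Assay system: Human clot-derived fibrin DD(E) complex | Buffer or medium: Tris/NaCl/CaCl2 buffer, pH 7.8 | Repeats: One replicate per compound | Benchmarks: Aha-Tn7 high control | Measure: % inhibition scaled between sample-field median and high-control FP | Schedule: 10 min plus 3 h, room temperature | Signal: Fluorescence polarization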
* = called active by the depositor; · = no result given. Sampled rows, rich in hits. Any-hit rate of the full collection: about 1.8%.

SMILES | ARNT-TACC3 inh | GRK2 aptamer HTS | Tn6 DDE FP | CAL PDZ FP-1 | CAL PDZ FP-2 | Tn7 DDE FP
O=C(NCc1ccccc1)c1ccc(Br)cc1[N+](=O)[O-] | -4.7 | · | · | · | · | ·
CC(=O)NN1C(=O)/C(=C\c2ccc(C)cc2)SC1=S | -1.9 | 0.0 | 2.3 | 5.4 | · | 1.3
O=C1CN(C(=S)NC(=O)c2ccc(-c3ccccc3)cc2)CCN1 | -4.1 | 2.0 | 1.0 | 42.6* | -0.8 | 1.5
O=C(NC1CCCC1)C(c1ccccc1)N(Cc1ccc(F)cc1)C(=O)c1csnn1 (stereo not given) | 12.4 | 1.0 | -4.5 | -6.3 | -2.0 | 0.5
COc1cc(/C=N/Nc2ccccn2)cc(OC)c1O | 66.5* | 0.0 | -1.4 | -4.7 | -2.1 | 6.8
CN(C(=S)NC(=O)C12CC3CC(CC(C3)C1)C2)c1ccc(O)cc1 | 9.1 | 59.0* | 1.6 | -1.1 | 0.2 | 8.5
COc1ccc(NCCC(O)c2ccc(Cl)cc2)cc1 (stereo not given) | 15.7 | 3.0 | 2.1 | 35.0* | · | 3.9
C[C@@H]1CN([C@@H](C)CO)S(=O)(=O)c2ccc(C#Cc3ccccc3)cc2O[C@H]1CN(C)C(=O)c1ccccn1 | -3.5 | · | · | · | · | ·
CCn1c(COc2cccc3ccccc23)nnc1SCC(N)=O | -3.8 | 0.0 | -6.2 | 51.6* | -1.1 | 2.8
CCOC(=O)C(NC(=O)c1cccnc1)(Nc1cccc(C)n1)C(F)(F)F (stereo not given) | -3.7 | 0.0 | -2.5 | -2.0 | -0.1 | 4.2
O=C(CC(=O)N/N=C/c1ccccc1)NCc1ccccc1 | 1.0 | 0.0 | 5.0 | 146.6* | -1.1 | -3.3
CC(=O)Nc1ccc(S(=O)(=O)Nc2nnc(C)s2)cc1 | · | · | -4.7 | · | · | -2.1
COc1ccc(Cl)cc1Nc1nc(C)nc2c1oc1ccccc12 | · | 0.0 | 3.3 | -3.5 | -1.7 | 0.5
CCCNC(=O)C[C@H]1CC[C@H]2[C@@H](COC[C@H](O)CN2C(=O)c2ccccn2)O1 | 5.7 | · | · | · | · | ·
CCCCNC(=S)N1CCN(c2ccccc2Cl)CC1 | -0.3 | 0.0 | 2.8 | 74.9* | 0.8 | 3.6
C[C@H]1CN([C@@H](C)CO)S(=O)(=O)c2ccc(-c3cncnc3)cc2O[C@H]1CN(C)C(=O)c1cccc(F)c1 | -6.0 | · | · | · | · | ·
CC(COC(=O)c1ccccc1)(COC(=O)c1ccccc1)/[N+]([O-])=C/c1ccccc1 | -3.2 | 3.0 | 4.8 | -2.6 | -0.5 | -3.8
Cc1ccc(C)c(S(=O)(=O)N2CCN(CC(=O)NC(C)c3ccccc3)CC2)c1 (stereo not given) | -9.0 | 0.0 | -6.8 | · | 0.2 | -1.7
O=C(Nc1ccc(F)cc1)C1CCCN1S(=O)(=O)c1cccc2nsnc12 (stereo not given) | 3.0 | 0.0 | -0.8 | 128.2* | 0.0 | -3.0
CCc1nc2ccc(C(=O)NCCN3CCNC3=O)cn2c1N(CC)CCOC | · | · | -3.9 | · | · | 2.2
CC(C(=O)N1CCc2ccccc21)N1CCN(S(=O)(=O)c2cccs2)CC1 (stereo not given) | 5.2 | 4.0 | -5.6 | -4.1 | 0.8 | -1.2
O=C(CSc1nnc(-c2ccc(O)cc2)o1)Nc1ccccc1 | · | 1.0 | -0.6 | 61.8* | -1.9 | 6.3
Cc1cc(C)cc(NC(=O)C2CCN(C(=O)[C@@H]3Cc4ccccc4CN3)CC2)c1 | 3.9 | 0.0 | 0.6 | 41.8* | -1.4 | 4.0
Cc1noc(C)c1S(=O)(=O)N(C)C[C@@H]1OCCCC[C@@H](C)Oc2ccc(NS(C)(=O)=O)cc2C(=O)N([C@@H](C)CO)C[C@@H]1C | -9.8 | · | · | · | · | ·
COC(=O)C[C@H]1C=C[C@H](N)[C@H](CO)O1 | -3.4 | · | · | · | · | ·
SMILES | ARNT-TACC3 inh | GRK2 aptamer HTS | Tn6 DDE FP | CAL PDZ FP-1 | CAL PDZ FP-2 | Tn7 DDE FP
Cc1ccc(S(=O)(=O)Nc2cccc3c2O[C@H](CN(C)C)[C@@H](C)CN([C@@H](C)CO)C3=O)cc1 | -4.8 | · | · | · | · | ·
O=[N+]([O-])c1ccc(O)c(/C=N/Nc2ccc(Cl)nn2)c1 | 58.3* | 1.0 | -1.2 | -3.4 | -3.5 | -1.9
C[C@@H]1CN([C@@H](C)CO)S(=O)(=O)c2ccc(-c3cccnc3)cc2O[C@@H]1CN(C)C | -2.2 | · | · | · | · | ·
COc1ccc(C(=O)Nc2nnc(C3=COCCO3)o2)cc1 | 58.1* | 2.0 | 2.5 | -2.3 | -2.1 | 1.5
O=C(c1ccc(-c2ccccc2)cc1)N1CCN(c2ccccn2)CC1 | -5.7 | 13.0 | -3.1 | 78.2* | -0.6 | 0.3
CC(=O)Nc1nnc(-c2ccco2)o1 | 8.7 | 2.0 | -5.4 | -5.4 | -0.2 | 0.8
COc1ccccc1C(=O)Nc1ccc2c(c1)nc1n2CCN(Cc2ccccc2)C1 | 12.1 | 0.0 | -0.2 | -5.0 | -4.3 | 4.8
COc1ccccc1N1CCN(S(=O)(=O)c2ccc3c(c2)NC(=O)C(C)S3)CC1 (stereo not given) | 0.8 | 2.0 | 0.3 | 113.7* | -0.5 | 0.2
COC/C=C/C1=CC2=CC(=O)C(C)(O)C(=O)C2=CO1 (stereo not given) | · | 87.0* | · | · | · | ·
O=[N+]([O-])c1cccc(-c2cc3cccc[n+]3cc2-c2cccc([N+](=O)[O-])c2)c1 | -5.6 | 0.0 | 3.5 | -1.3 | -0.4 | -5.5
COc1ccc(NC(=O)N[C@@H]2CC[C@@H](CCn3cc(-c4ccccn4)nn3)O[C@@H]2CO)cc1 | 47.8* | · | · | · | · | ·
O=C(CN1CC(=O)Oc2ccccc21)OCC(=O)c1ccc(F)cc1 | 62.8* | 0.0 | 0.9 | -5.4 | -4.0 | 3.8
CCCCN1C(=N)N([C@@H](CCC)CN2CCC[C@H]2CN2C(N)=NC[C@H]2C(C)C)C[C@H]1[C@H](C)CC | 1.4 | 100.0* | 5.3 | -3.2 | -2.2 | 3.3
Cc1ccc(CN2CCSc3ccc(C(=O)NC4CCN(Cc5ccccc5)CC4)cc32)cc1 | -1.0 | 0.0 | -2.1 | -1.7 | -1.9 | -2.7
O=C(Nc1ccccc1N1CCCC1)c1ccccc1Cl | -1.8 | 0.0 | -4.5 | -4.0 | · | -7.9
C[C@@H]1CN([C@H](C)CO)C(=O)c2cc(C#CC3CCCCC3)cnc2O[C@@H]1CN(C)Cc1ccncc1 | 3.2 | · | · | · | · | ·
COc1cc2c(C#N)c(N3CCOCC3)nc(N)c2c(N)n1 | 69.2* | 0.0 | -5.3 | -5.6 | · | -3.1
CCC(C(=O)OCn1nnc2ccccc2c1=O)c1ccccc1 (stereo not given) | -0.6 | 0.0 | 4.6 | 54.3* | -0.9 | 0.5
CN(C)S(=O)(=O)c1ccc(Cl)c(NC(=O)CN2CCc3ccccc3C2)c1 | 2.5 | 0.0 | -13.7 | 1.4 | -2.3 | 8.1
Cc1ccc(NC(=O)c2ccc(S(=O)(=O)N3CCCCCC3)cc2)nc1 | -2.2 | 0.0 | 8.5 | 1.4 | -3.8 | 0.2
CCCC(=O)Nc1ccc2c(c1)C(=O)N(C)[C@H]1CC[C@H](CC(=O)N3CCCCC3)O[C@@H]1CO2 | -7.1 | · | · | · | · | ·
NS(=O)(=O)c1ccc(NC(=O)COC(=O)CCCN2C(=O)c3cccc4cccc(c34)C2=O)cc1 | -0.7 | 0.0 | 5.2 | 60.0* | -1.6 | -4.7
COc1ccccc1-c1ccc(SCc2ccc(C)cc2)nn1 | · | 1.0 | 1.6 | 1.2 | -2.3 | -4.4
COc1cccc(/C=C2\CC(C)Cc3c2nc2ccccc2c3C(=O)O)c1OC (stereo not given) | -0.4 | 1.0 | -0.3 | -1.8 | -3.5 | 4.0

Source: PubChem (several laboratories)
